Published values pooled from the literature.
Target: Serine/threonine-protein kinase ULK2 (ULK2, Homo sapiens, UniProt Q8IYT8)
Residues used in one study (Q8IYT8 1-1036): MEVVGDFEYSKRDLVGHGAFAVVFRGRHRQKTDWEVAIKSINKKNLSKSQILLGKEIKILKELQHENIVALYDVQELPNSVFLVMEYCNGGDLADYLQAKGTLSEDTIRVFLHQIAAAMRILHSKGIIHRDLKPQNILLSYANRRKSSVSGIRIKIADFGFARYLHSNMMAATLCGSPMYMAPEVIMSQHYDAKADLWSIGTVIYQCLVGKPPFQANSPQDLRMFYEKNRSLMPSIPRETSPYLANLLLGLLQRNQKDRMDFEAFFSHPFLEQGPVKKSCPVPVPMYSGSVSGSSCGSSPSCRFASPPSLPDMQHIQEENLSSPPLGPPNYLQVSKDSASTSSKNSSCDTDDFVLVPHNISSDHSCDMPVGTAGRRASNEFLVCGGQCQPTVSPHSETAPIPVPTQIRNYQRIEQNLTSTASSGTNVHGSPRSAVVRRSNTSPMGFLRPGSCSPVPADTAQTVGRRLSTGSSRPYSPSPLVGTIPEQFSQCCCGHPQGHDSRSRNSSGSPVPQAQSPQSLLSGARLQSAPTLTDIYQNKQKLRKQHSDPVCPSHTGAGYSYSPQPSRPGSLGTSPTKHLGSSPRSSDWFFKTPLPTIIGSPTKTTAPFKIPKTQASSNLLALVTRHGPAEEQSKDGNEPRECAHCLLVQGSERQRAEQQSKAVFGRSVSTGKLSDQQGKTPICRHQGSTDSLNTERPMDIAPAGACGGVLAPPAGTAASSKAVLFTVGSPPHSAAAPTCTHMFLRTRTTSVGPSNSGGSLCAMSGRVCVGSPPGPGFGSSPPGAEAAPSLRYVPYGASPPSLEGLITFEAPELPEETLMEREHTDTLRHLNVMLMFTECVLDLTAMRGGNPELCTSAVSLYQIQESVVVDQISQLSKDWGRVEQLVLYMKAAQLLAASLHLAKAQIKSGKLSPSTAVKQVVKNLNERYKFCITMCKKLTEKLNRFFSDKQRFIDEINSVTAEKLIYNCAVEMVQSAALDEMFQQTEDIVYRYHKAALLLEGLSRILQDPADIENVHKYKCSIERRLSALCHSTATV

| SMILES | assay | conditions | remaining binding [%] |
| --- | --- | --- | --- |
| N#Cc1ccccc1CSc1nnc2c(n1)[nH]c1ccccc12 | binding, competition with immobilised ligand | 10 µM | 94 |
| O=C(NCC1CCOCC1)c1n[nH]cc1NC(=O)c1c(F)cccc1F | binding, competition with immobilised ligand | 1 µM | 81 |
| C[C@@H]1CN(c2ccc3ncc(-c4ccc5[nH]nc(C6CC6)c5c4)n3n2)C[C@H](C)O1 | binding, competition with immobilised ligand | 50 nM | 92 |
| N[C@@H]1CCN(c2nccc(-c3cnn4ncccc34)n2)C1 | binding | 1 µM | 100 |
| CCS(=O)(=O)c1cc2cc(C[C@](O)(CC(C)(C)c3ccc(F)cc3C(N)=O)C(F)(F)F)[nH]c2cn1 | cell-free assay, competition with immobilised ligand | 1 µM | 100 |
| CN(CCCC(F)(F)F)c1nccc(-c2cnn3ncccc23)n1 | binding | 1 µM | 96 |
| Nc1ncc2c(n1)-c1c([nH]c3ccc(C#CC4CC4)cc13)CCCC2 | binding, competition with immobilised ligand | 1 µM | 100 |
| O=C(c1ccc(Nc2ncc(Cl)c(-c3ccc(Cl)s3)n2)cc1)N1CCC(N2CCCC2)CC1 | binding, competition with immobilised ligand | 1 µM | 31 |
| COC(=O)Nc1nc2ccc(C(=O)c3ccccc3)cc2[nH]1 | cell-free assay, competition with immobilised ligand | 10 µM | 30 |
| O=C(c1ccc(Nc2nccc(-c3cc4ccccc4s3)n2)cc1)N1CCC(N2CCCC2)CC1 | binding, competition with immobilised ligand | 1 µM | 87 |
| CC(C)(C)c1ccc(-c2nc(CBr)nn2-c2cccc(O)c2)cc1 | cell-free assay, competition with immobilised ligand | 10 µM | 92 |
| CCN1CCN(Cc2ccc(C(=O)Nc3ccc(C)c(Oc4ccc5c(c4)CC(=O)N5)c3)cc2C(F)(F)F)CC1 | binding, competition with immobilised ligand | 1 µM | 100 |
| O=C(O)[C@H]1[C@H](Cn2nnc3ccccc3c2=O)CC[C@@H]1C(=O)c1ccc(OCCC2CCOCC2)cc1 | cell-free assay, competition with immobilised ligand | 1 µM | 100 |
| c1cnn2ncc(-c3ccnc(N4CCC45COC5)n3)c2c1 | binding | 1 µM | 59 |
| CCOC(=O)c1cc2cc(-c3cc(C(=O)NCc4ccc(C(=O)O)cc4)nn3C)ccc2[nH]1 | cell-free assay, competition with immobilised ligand | 0.1 µM | 78 |
| C[C@H]1CCN(c2nccc(-c3cnn4ncccc34)n2)C1 | binding | 1 µM | 63 |
| FC(F)(F)c1ccc2c(c1)nc(-c1cccnc1)n2C1CC1 | cell-free assay, competition with immobilised ligand | 1 µM | 100 |
| CN(C)c1nccc(-c2cnn3ncccc23)n1 | binding | 1 µM | 100 |
| C[C@@H](c1ccc(-n2cnc3c(N)ncnc32)cc1)N1CCc2nn(C)c(Cc3ccccc3)c2C1=O | binding, competition with immobilised ligand | 0.1 µM | 70 |
| COc1cc(-c2cn(C3CCc4c(F)cccc4N(CC(F)(F)F)C3=O)nn2)ccc1-n1cnc(C)c1 (stereo not shown) | cell-free assay, competition with immobilised ligand | 1 µM | 100 |
| COc1cnc(Nc2cccc(S(N)(=O)=O)c2)nc1N1CCN(c2ccccc2)C(=O)C1 | binding, competition with immobilised ligand | 1 µM | 51 |
| CS(=O)(=O)c1cc(C2(NC(=O)c3cncc4c3cnn4-c3ccc(F)cc3)CC2)ccn1 | cell-free assay, competition with immobilised ligand | 1 µM | 92 |
| CN(C)c1nccc(-c2cnc3ncccn23)n1 | binding | 1 µM | 74 |
| O=C(NCCCN1CCOCC1)c1ccc(Nc2nccc(-c3cc4ccccc4s3)n2)cc1 | binding, competition with immobilised ligand | 1 µM | 62 |
| COc1ccc2c(c1)O[C@H](c1ccc(OC)c(OC)c1)C[C@@H]2NC(=O)C1(c2ccc3c(c2)OC(F)(F)O3)CC1 | cell-free assay, competition with immobilised ligand | 1 µM | 100 |
